This is an account of results in ChEMBL document CHEMBL1122346, “Antihypertensive activity of 6-arylpyrido[2,3-d]pyrimidin-7-amine derivatives. 2. 7-Acyl amide analogues” (J Med Chem, 1983).

The species entered for data set [1] is Rattus norvegicus. Description: Maximum percent decrease in blood pressure in SHR ( hour post dose in parentheses). The data set is classed as functional.
Data set [2] deals with Rattus norvegicus. Description: Antihypertensive activity in conscious spontaneously hypertensive rats 10 hr following 50 mg/kg p.o.; Range 10-20%. The data set is classed as functional. The following applies: route oral.
In data set [3] the test system is Rattus norvegicus. Description: Antihypertensive activity rating in conscious SHR after 24 hr post dose at 50 mg/kg (po)v. Type of data set: functional.
The test system of data set [4] is Rattus norvegicus. Put plainly: Antihypertensive activity rating in conscious SHR after 2 hr post dose at 50 mg/kg (po); Range 10-20%. Type of data set: functional.
In data set [5] the test system is Rattus norvegicus. Put plainly: Antihypertensive activity in conscious spontaneously hypertensive rats 10 hr following 50 mg/kg p.o.; No significant reduction. Type of data set: functional. The conditions noted are these: route oral.
Data set [6] relates to Rattus norvegicus. Put plainly: Antihypertensive activity rating in conscious SHR after 18 hr post dose at 50 mg/kg (po); 0=No significant reduction. The data set is classed as functional.
Data set [7] relates to Rattus norvegicus. Description: Antihypertensive activity in conscious spontaneously hypertensive rats 2 hr following 50 mg/kg p.o.; No significant reduction. Type of data set: functional. The conditions noted are these: route oral.
Data set [8] has as its system Rattus norvegicus. Description: Antihypertensive activity rating in conscious SHR after 24 hr post dose at 50 mg/kg (po). The data set is classed as functional.
Data set [9] deals with Rattus norvegicus. Put plainly: Antihypertensive activity rating in conscious SHR after 24-72 hr post dose at 10 mg/kg (po); Range 10-20%. The data set is classed as functional.
The test system of data set [10] is Rattus norvegicus. Put plainly: Antihypertensive activity rating in conscious SHR after 10 hr post dose at 50 mg/kg (po). The data set is classed as functional.
Data set [11] is described as follows: Solubility, determined in 0.1 N HCl. The data set is classed as physicochemical. The following applies: read-out: S. The gist of the method: (§1)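 Dissolved compound was quantified by UV absorption. For the pH 7 value, the acidic solution was brought to pH 7 to give the unprotonated base, the precipitate was removed, and the supernatant was assayed again by UV.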

Data set [12] is described as follows: Half-life measured in 0.1 N HCl (*-<5% change after 14 days at 25 degrees C; Stable. The conditions noted are these: buffer, 336 h. Type of data set: ADME. The gist of the method:
(§2)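 Hydrolytic stability was tested at room temperature on solutions of ca. 0.001-0.002%. Media were 0.1 N HCl (pH ~1.5), 50% MeOH/pH 7 phosphate buffer (pH ~8.0), and 50% MeOH/0.05 N aqueous NaOH (pH ~12.2). Changes in the UV spectrum were followed over 2 weeks.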

Data set [13] in a line: Half-life measured in 1:1 ratio of MeOH and phosphate buffer at pH 7; Stable. Type of data set: ADME. An outline of the steps: as §2
Data set [14] in a line: Solubility, determined in phosphate buffer at pH 7. The data set is classed as physicochemical. The gist of the method: as §1
For data set [15], the system named is Rattus norvegicus. Put plainly: Antihypertensive activity rating in conscious SHR after 10 hr post dose at 10 mg/kg (po); Range 10-20%. Type of data set: functional.
Data set [16] is described as follows: pKa value, measured in 67% DMF/water.
The test system of data set [17] is Rattus norvegicus. Put plainly: Antihypertensive activity rating in conscious SHR after 10 hr post dose at 50 mg/kg (po); Range 20-30%. Type of data set: functional.
Data set [18] can be described thus: Half-life measured in 1:1 ratio of MeOH and 0.1 N NaOH. The following applies: 1:1 MeOH / 0.1 N NaOH. The data set is classed as ADME. An outline of the steps: as §2
For data set [19], the system named is Rattus norvegicus. Description: Antihypertensive activity rating in conscious SHR after 2 hr post dose at 10 mg/kg (po); 0=No significant reduction. The data set is classed as functional.
Data set [20] has as its system Rattus norvegicus. Put plainly: Antihypertensive activity rating in conscious SHR after 24 h post dose at 50 mg/kg (po); Range 20-30%. The data set is classed as functional.
Data set [21] is described as follows: Half-life measured in 1:1 ratio of MeOH and phosphate buffer at pH 7; 15-17. Type of data set: ADME. The conditions noted are these: 1:1 MeOH / phosphate buffer. An outline of the steps:
as §2

Data set [22] in a line: Half-life measured in 0.1 N HCl; Stable. Type of data set: ADME. The following applies: buffer. An outline of the steps: as §2
Data set [23] in a line: pKa value, measured in 67% of DMF. Type of data set: physicochemical. The following applies: 67% DMF. The gist of the method: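 Dissociation constants were found by potentiometric titration in 67% N,N-dimethylformamide/water.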
The subject of data set [24] is Rattus norvegicus. Description: Antihypertensive activity rating in conscious SHR after 2 hr post dose at 10 mg/kg (po); Range 10-20%. The data set is classed as functional.
The nature of data set [25]: Half-life measured in 1:1 ratio of MeOH and phosphate buffer at pH 7. The data set is classed as ADME. The conditions noted are these: 1:1 MeOH / phosphate buffer. An outline of the steps:
as §2

Data set [26] has as its system Rattus norvegicus. Description: Antihypertensive activity rating in conscious SHR after 10 h post dose at 10 mg/kg (po); 0=No significant reduction. Type of data set: functional.
Data set [27] concerns Rattus norvegicus. Put plainly: Antihypertensive activity rating in conscious SHR after 24 hr post dose at 50 mg/kg (po); 0=No significant reduction. Type of data set: functional.
Data set [28] has as its system Rattus norvegicus. Description: Antihypertensive activity rating in conscious SHR after 18 hr post dose at 50 mg/kg (po); Range 10-20%. Type of data set: functional.
The subject of data set [29] is Rattus norvegicus. Put plainly: Antihypertensive activity rating in conscious SHR after 18 hr post dose at 50 mg/kg (po). The data set is classed as functional.
Data set [30] can be described thus: Half-life measured in 0.1 N HCl. Type of data set: ADME. An outline of the steps: as §2
For data set [31], the system named is Rattus norvegicus. Put plainly: Antihypertensive activity rating in conscious SHR after 2 hr post dose at 10 mg/kg (po); Range 20-30%. Type of data set: functional.
The test system of data set [32] is Rattus norvegicus. Description: Antihypertensive activity rating in conscious SHR after 2 hr post dose at 50 mg/kg (po). Type of data set: functional.
The subject of data set [33] is Rattus norvegicus. Description: Antihypertensive activity rating in conscious SHR after 10 hr post dose at 10 mg/kg (po); Range 20-30%. The data set is classed as functional.
Data set [34] relates to Rattus norvegicus. Put plainly: Antihypertensive activity rating in conscious SHR after 24 hr post dose at 10 mg/kg (po); 0=no significant reduction. Type of data set: functional.

≈ marks a conversion by molar mass, not a printed value.

As to `CC(=O)Nc1nc2ncncc2cc1-c1ccccc1Br`, the Decrease in the data set listed under Rattus norvegicus [1] came out at 19%. In addition, the Activity rating is given as 10% in the data set with Rattus norvegicus [2], 0% with Rattus norvegicus [3] and 10% with Rattus norvegicus [4].
As for `Cc1ncc2cc(-c3c(Cl)cccc3Cl)c(NC(=O)NC(C)(C)C)nc2n1`, the Activity rating in the data set on Rattus norvegicus [5], in the data set with Rattus norvegicus [6] and with Rattus norvegicus [7] was 0% in each case.
As for `Cc1ncc2cc(-c3c(Cl)cccc3Cl)c(N)nc2n1`, the Activity rating in the data set with Rattus norvegicus [8] is more than 30%; with Rattus norvegicus [9], 10%; in the data set on Rattus norvegicus [10], more than 30%; in the data set on Rattus norvegicus [4] it was 10%; in the data set with Rattus norvegicus [15], 10%. Besides, the Decrease in the data set filed under Rattus norvegicus [1] is 32%. Besides, the results for the solubility in data set [11] and in data set [14] were 4850 µg/mL (≈ 15.9 mM) and 7 µg/mL (≈ 0.0229 mM), respectively. In addition, the T1/2 result in data set [12] and in [13] was “Stable” throughout.
As to `Cc1ncc2cc(-c3c(Cl)cccc3Cl)c(NC(=O)c3ccco3)nc2n1`, the pKa stood at 10.7 in data set [16] and 4.3 in data set [23]. The Activity rating in the data set with Rattus norvegicus [17] stood at 20%; in the data set with Rattus norvegicus [9], 10%; with Rattus norvegicus [19] it was 0%; in the data set on Rattus norvegicus [4], 10%; in the data set with Rattus norvegicus [20], 20%; with Rattus norvegicus [15], 10%. Further, the figures for the half-life in data set [18] and in data set [21] were 4 h and 360 h, respectively. The Decrease in the data set listed under Rattus norvegicus [1] worked out at 27%. Moreover, the solubility in data set [11] worked out at 6600 µg/mL (≈ 16.5 mM); in [14] it was 220 µg/mL (≈ 0.551 mM). Moreover, in [22], the T1/2 result is on record as “Stable”.
Consider `Cc1ncc2cc(-c3c(Cl)cccc3Cl)c(NC(=O)c3cccnc3)nc2n1`, for which the pKa came out at 9.8 in data set [16] and 4.1 in data set [23]. Also, the Activity rating in the data set on Rattus norvegicus [17] worked out at 20%; in the data set with Rattus norvegicus [9], 10%; in the data set on Rattus norvegicus [24], 10%; in the data set with Rattus norvegicus [4], 10%. For the same compound, the half-life was 4 h in data set [18] and 54 h in [25]. The Decrease in the data set filed under Rattus norvegicus [1] turned out to be 26%. Further, the values for the solubility in [11] and in [14] were 26600 µg/mL (≈ 64.8 mM) and 2630 µg/mL (≈ 6.41 mM), respectively. In data set [22], the T1/2 result was “Stable”.
Take `Cc1ncc2cc(-c3c(Cl)cccc3Cl)c(NC(=O)c3ccc([N+](=O)[O-])cc3)nc2n1`: the Activity rating with Rattus norvegicus [26] and in the data set with Rattus norvegicus [19] was 0% throughout.
For the compound `CCO/C(=N\C)Nc1nc2nc(C)ncc2cc1-c1c(Cl)cccc1Cl`, the Decrease in the data set filed under Rattus norvegicus [1] came out at 10%. Also, the Activity rating in the data set with Rattus norvegicus [5], in the data set with Rattus norvegicus [7] and in the data set on Rattus norvegicus [27] was 0% in each case.
For `Cc1ncc2cc(-c3c(Cl)cccc3Cl)c(O)nc2n1`, the Decrease in the data set filed under Rattus norvegicus [1] amounted to 10%. For the same compound, the figures for the Activity rating in the data set with Rattus norvegicus [2], in the data set with Rattus norvegicus [28] and in the data set with Rattus norvegicus [7] were 10%, 10% and 0%, respectively.
For `CC(=O)Nc1nc2nc(C)ncc2cc1-c1c(Cl)cccc1Cl`, the values for the pKa in [16] and in data set [23] were 12.8 and 4.1, respectively. In addition, the half-life is less than 0.0833 h in [18], 12.5 h in [30] and 60 h in data set [25]. In addition, the Decrease in the data set listed under Rattus norvegicus [1] is listed as 45%. The Activity rating in the data set on Rattus norvegicus [29] is recorded as more than 30%; in the data set with Rattus norvegicus [9] it was 10%; in the data set on Rattus norvegicus [31], 20%; in the data set with Rattus norvegicus [10] it was more than 30%; with Rattus norvegicus [32], more than 30%; in the data set with Rattus norvegicus [33], 20%. In addition, the solubility in [11] was 34200 µg/mL (≈ 98.5 mM); in data set [14] it was 6050 µg/mL (≈ 17.4 mM).
`CCC(=O)Nc1nc2nc(C)ncc2cc1-c1c(Cl)cccc1Cl`: the Decrease in the data set listed under Rattus norvegicus [1] came out at 35%. Besides, the Activity rating in the data set with Rattus norvegicus [29] is recorded as more than 30%; with Rattus norvegicus [24] it was 10%; in the data set with Rattus norvegicus [34], 0; in the data set with Rattus norvegicus [10] it was more than 30%; in the data set with Rattus norvegicus [32] it was more than 30%; in the data set with Rattus norvegicus [15], 10%.
